Source: ChEMBL document CHEMBL2010791, “3-Phenyl-5-isothiazole carboxamides with potent mGluR1 antagonist activity” (Bioorg Med Chem Lett, 2012)
The source made the active and inactive calls. The rule behind the calls is not given here.

Key:
[1] = target: Metabotropic glutamate receptor 1 (Homo sapiens, UniProt Q13255); assay: Allosteric antagonist activity at human recombinant mGluR1 expressed in AV12 cells assessed as intracellular calcium concentration using Fluo-3 dye by FLIPR assay; type: functional, cell-based
Sequence of Metabotropic glutamate receptor 1 (Homo sapiens, UniProt Q13255) (Q13255 whole entry): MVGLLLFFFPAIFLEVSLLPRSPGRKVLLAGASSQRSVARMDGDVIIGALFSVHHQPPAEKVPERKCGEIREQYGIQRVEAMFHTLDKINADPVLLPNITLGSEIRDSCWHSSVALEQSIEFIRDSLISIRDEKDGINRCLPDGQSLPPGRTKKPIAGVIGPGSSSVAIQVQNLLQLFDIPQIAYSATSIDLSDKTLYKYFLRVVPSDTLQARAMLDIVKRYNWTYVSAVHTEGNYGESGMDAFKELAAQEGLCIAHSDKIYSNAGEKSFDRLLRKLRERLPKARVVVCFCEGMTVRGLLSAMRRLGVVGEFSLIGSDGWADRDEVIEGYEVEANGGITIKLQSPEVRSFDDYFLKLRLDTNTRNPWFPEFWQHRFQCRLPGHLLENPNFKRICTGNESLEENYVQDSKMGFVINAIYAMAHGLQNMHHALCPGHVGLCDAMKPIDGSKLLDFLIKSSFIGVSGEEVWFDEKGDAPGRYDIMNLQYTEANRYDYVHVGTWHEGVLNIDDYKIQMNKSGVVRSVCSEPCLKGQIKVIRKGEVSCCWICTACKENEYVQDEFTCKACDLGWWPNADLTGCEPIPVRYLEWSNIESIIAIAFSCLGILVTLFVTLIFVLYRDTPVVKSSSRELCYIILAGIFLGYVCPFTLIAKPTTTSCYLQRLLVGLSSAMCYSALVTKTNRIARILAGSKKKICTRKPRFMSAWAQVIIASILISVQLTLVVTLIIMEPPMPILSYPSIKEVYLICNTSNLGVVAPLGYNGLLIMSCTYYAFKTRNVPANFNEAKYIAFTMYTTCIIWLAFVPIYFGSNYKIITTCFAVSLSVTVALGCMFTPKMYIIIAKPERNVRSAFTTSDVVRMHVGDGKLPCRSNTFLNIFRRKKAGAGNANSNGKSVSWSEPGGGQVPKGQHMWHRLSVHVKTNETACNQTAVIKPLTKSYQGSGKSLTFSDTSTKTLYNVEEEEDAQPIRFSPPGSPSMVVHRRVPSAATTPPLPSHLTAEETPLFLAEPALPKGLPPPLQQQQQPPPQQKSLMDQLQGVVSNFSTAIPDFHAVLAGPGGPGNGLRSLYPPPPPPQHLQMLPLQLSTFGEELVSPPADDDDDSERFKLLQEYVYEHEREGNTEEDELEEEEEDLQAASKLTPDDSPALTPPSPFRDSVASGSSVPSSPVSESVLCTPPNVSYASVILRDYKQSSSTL
In short: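 Intracellular calcium read with Fluo-3 on a 96-channel FLIPR; peak fluorescence to glutamate at its EC90 with and without compound. Inhibition expressed as percent of assay window (EC90 glutamate response minus buffer); IC50 from 4-parameter logistic fit.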

[2] = target: Metabotropic glutamate receptor 5 (Homo sapiens, UniProt P41594); assay: Antagonist activity at human mGluR5; type: functional
Sequence of Metabotropic glutamate receptor 5 (P41594 whole entry): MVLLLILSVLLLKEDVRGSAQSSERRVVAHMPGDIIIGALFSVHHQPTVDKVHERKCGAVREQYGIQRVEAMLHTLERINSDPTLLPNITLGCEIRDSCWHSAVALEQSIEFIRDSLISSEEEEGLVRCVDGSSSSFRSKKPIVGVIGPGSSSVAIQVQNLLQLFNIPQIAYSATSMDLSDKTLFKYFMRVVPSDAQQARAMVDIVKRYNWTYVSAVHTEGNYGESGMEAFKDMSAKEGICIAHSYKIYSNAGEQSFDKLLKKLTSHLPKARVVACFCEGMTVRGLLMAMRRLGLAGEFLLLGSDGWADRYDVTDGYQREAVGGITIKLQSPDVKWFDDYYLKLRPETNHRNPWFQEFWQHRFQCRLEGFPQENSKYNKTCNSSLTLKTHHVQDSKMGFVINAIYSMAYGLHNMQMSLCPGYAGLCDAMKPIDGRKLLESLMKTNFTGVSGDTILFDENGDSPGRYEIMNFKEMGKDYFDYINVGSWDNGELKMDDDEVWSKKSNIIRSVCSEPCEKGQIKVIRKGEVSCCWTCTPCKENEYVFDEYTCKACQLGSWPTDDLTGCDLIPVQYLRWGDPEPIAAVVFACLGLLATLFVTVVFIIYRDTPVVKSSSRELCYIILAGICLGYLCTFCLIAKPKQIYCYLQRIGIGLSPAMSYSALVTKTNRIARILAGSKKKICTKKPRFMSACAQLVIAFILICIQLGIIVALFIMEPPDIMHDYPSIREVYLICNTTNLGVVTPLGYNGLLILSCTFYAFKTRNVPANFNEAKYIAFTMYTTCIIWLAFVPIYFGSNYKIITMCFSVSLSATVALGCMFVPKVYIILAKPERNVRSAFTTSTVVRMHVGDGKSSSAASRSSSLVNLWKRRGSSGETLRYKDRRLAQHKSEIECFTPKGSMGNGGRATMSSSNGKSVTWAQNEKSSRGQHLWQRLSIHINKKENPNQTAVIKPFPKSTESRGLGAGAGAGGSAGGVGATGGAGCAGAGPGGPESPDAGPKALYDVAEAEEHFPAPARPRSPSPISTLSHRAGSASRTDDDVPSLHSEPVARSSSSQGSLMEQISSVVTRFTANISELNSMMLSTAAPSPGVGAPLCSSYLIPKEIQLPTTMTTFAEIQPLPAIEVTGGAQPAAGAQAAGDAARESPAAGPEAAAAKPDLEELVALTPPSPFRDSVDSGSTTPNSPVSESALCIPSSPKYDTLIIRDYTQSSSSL

[3] = target: Metabotropic glutamate receptor 1 (Rattus norvegicus, UniProt P23385); assay: Antagonist activity at rat mGluR1; type: functional
Sequence of Metabotropic glutamate receptor 1 (Rattus norvegicus, UniProt P23385) (P23385 whole entry): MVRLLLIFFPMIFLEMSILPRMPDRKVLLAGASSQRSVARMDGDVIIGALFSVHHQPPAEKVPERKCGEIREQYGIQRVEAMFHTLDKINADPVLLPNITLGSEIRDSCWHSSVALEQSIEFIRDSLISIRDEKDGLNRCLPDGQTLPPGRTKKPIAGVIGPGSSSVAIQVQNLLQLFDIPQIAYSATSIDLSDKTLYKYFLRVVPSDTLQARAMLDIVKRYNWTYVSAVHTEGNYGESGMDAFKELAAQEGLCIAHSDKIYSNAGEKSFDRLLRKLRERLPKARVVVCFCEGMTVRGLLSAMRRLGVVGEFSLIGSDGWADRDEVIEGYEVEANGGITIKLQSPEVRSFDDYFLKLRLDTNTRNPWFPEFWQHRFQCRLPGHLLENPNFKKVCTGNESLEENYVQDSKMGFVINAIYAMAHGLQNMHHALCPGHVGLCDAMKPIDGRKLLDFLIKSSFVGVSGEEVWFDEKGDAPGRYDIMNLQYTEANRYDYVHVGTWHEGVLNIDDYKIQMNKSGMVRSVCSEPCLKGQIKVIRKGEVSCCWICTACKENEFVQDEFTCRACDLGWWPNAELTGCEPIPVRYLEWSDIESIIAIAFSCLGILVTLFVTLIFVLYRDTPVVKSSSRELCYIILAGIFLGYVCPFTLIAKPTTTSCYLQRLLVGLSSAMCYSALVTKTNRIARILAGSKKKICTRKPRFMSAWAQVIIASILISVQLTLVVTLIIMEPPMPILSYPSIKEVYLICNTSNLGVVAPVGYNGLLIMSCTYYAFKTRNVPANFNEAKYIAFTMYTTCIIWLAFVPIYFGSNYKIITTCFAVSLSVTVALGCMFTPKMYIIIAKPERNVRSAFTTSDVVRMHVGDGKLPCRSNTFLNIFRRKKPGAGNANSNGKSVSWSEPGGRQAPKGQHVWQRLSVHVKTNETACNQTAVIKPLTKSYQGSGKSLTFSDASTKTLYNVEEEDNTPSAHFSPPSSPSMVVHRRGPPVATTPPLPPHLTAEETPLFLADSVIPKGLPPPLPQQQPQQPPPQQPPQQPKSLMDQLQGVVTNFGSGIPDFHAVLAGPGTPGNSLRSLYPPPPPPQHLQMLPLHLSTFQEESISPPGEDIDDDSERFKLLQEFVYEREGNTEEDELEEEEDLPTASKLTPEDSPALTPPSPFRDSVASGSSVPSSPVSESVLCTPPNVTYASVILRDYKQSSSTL

[4] = Tmax in Sprague-Dawley rat at 10 mg/kg, po; type: ADME, organism-based; design: dose 10 mg/kg, route oral; conditions: in vivo
In short: (§1)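 Sprague Dawley rats dosed 3 mg/kg IV (solution in 25 mmol/L phosphate buffer pH 3 with 5% solutol HS15 and 5% pharmasolve) and 10 mg/kg orally (suspension in 1% methylcellulose A400 plus 0.1% antifoam); plasma levels measured over 24 h to derive PK parameters.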

[5] = Cmax in Sprague-Dawley rat at 10 mg/kg, po; type: ADME, organism-based; design: dose 10 mg/kg, route oral; conditions: in vivo; in short: as §1
[6] = AUC (0 to 24 hrs) in Sprague-Dawley rat at 10 mg/kg, po; type: ADME, organism-based; design: time < 24 hr, dose 10 mg/kg, route oral; conditions: plasma; in short: as §1
[7] = Elimination half life in Sprague-Dawley rat at 3 mg/kg, iv; type: ADME, organism-based; design: dose 3 mg/kg, route intravenous; conditions: in vivo, read-out: beta t1/2 (converted); in short: as §1
[8] = Elimination half life in Sprague-Dawley rat at 10 mg/kg, po; type: ADME, organism-based; design: dose 10 mg/kg, route oral; conditions: in vivo, read-out: beta t1/2 (converted); in short: as §1
[9] = Clearance in Sprague-Dawley rat at 3 mg/kg, iv and at 10 mg/kg, po; type: ADME, organism-based; conditions: in vivo; in short: as §1
[10] = Volume of distribution in Sprague-Dawley rat at 3 mg/kg, iv and at 10 mg/kg, po; type: ADME, organism-based; conditions: in vivo; in short: as §1
[11] = Oral bioavailability in Sprague-Dawley rat at 10 mg/kg; type: ADME, organism-based; conditions: in vivo; in short: as §1
[12] = Ratio of drug level in brain to plasma in Sprague-Dawley rat; type: ADME; conditions: read-out: BPR
In short: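 Rats dosed as in the plasma PK study; brain concentration profiles measured alongside plasma and the brain/plasma ratio taken.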

Rattus norvegicus [13] = assay: Ex vivo receptor occupancy of mGluR1 in po dosed fasted Sprague-Dawley rat assessed as ratio of drug level in cerebellum to frontal cortex after 20 mins; type: functional
In short: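 Fasted Sprague Dawley rats dosed orally (0.3–60 mg/kg; vehicle 1% methyl cellulose), then 1 h later given a 30 µg/kg IV bolus of a competing mGluR1 antagonist tracer. Killed 20 min later; cerebellum and frontal cortex levels measured by mass spectrometry. Occupancy by ratio method (cerebellum normalized to cortex), n = 4 per dose (n = 3 at 10 mg/kg).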

Rattus norvegicus [14] = assay: Analgesic activity in po dosed fasted Harlan Sprague-Dawley rat assessed as inhibition of formalin-induced paw-licking behaviour in late phase administered 1 hr before formalin challenge measured after 11 to 40 mins; type: functional
In short: (§2)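 Fasted male Sprague Dawley rats dosed orally (1, 3, 10, 30, 60 mg/kg, n = 8 per group) 1 h before intraplantar injection of 50 µl 5% formalin into right hindpaw. Paw-licking events counted 0–5 min (early) and 11–40 min (late); compared with vehicle, p<0.05.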

Rattus norvegicus [15] = assay: Toxicity in fasted Sprague-Dawley rat assessed as deffects in motor impairment at 60 mg/kg, po measured up to 4 hrs by rotorod test; type: organism-based; design: dose 60 mg/kg, route oral; conditions: in vivo
In short: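 Fasted male Sprague Dawley rats given 60 mg/kg orally or vehicle (n = 8 per group); time on rotorod recorded at 1, 2, 3 and 4 h post-dose after training to 40 s baseline.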

[16] = target: Metabotropic glutamate receptor 3 (Homo sapiens) (UniProt Q14832); assay: Antagonist activity at mGluR3; type: functional
[17] = target: Metabotropic glutamate receptor 4 (Homo sapiens) (UniProt Q14833); assay: Antagonist activity at mGluR4; type: functional
Sequence of Metabotropic glutamate receptor 4 (Homo sapiens) (Q14833 whole entry): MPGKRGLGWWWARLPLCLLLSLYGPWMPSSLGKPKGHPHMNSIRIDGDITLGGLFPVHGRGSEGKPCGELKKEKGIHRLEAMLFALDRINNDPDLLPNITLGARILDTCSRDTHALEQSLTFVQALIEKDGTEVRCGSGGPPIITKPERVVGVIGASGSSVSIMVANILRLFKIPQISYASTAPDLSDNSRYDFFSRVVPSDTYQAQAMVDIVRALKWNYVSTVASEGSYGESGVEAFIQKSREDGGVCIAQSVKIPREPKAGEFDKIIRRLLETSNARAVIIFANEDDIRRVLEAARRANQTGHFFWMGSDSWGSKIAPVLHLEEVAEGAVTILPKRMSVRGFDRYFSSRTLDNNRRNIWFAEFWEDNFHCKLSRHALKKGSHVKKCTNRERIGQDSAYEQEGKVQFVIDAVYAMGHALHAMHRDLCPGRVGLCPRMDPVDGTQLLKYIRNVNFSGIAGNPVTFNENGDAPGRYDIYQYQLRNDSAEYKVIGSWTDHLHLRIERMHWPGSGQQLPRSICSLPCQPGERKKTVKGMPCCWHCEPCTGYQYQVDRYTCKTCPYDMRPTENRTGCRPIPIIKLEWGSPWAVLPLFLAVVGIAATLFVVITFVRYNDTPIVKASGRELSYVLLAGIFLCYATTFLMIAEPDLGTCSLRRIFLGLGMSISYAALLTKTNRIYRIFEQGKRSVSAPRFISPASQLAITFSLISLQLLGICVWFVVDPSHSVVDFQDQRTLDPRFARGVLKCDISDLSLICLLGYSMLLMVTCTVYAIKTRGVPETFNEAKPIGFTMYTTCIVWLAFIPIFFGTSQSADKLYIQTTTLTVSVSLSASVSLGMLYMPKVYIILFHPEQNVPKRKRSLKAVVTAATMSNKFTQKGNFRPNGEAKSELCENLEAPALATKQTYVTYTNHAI

[18] = target: Metabotropic glutamate receptor 7 (Homo sapiens) (UniProt Q14831); assay: Antagonist activity at mGluR7; type: functional
[19] = target: Metabotropic glutamate receptor 8 (Homo sapiens) (UniProt O00222); assay: Antagonist activity at mGluR8; type: functional
Rattus norvegicus [20] = assay: Analgesic activity in fasted Harlan Sprague-Dawley rat assessed as inhibition of formalin-induced paw-licking behaviour in late phase at 3 to 60 mg/kg, po administered 1 hr before formalin challenge measured after 11 to 40 mins; type: functional, organism-based; in short: as §2

Row | IC50 [1] | IC50 [2] | Structure (SMILES) | other results
1 | 138 nM | > 12500 nM | Cc1c(-c2ccc(O)cc2)nsc1NC(=O)[C@@H]1C[C@H]1C | –
2 | 7 nM | 730 nM | Cc1c(-c2ccc(Br)cc2)nsc1NC(=O)[C@@H]1C[C@H]1C | –
3 | 7 nM | 159 nM | COc1ccc(-c2nsc(NC(=O)[C@@H]3C[C@H]3C)c2C)cc1F | –
4 | 100 nM | > 12500 nM | Cc1c(-c2ccc(F)cc2)nsc1NC(=O)[C@@H]1C[C@H]1C | –
5 | 110 nM | – | COc1ccc(-c2nsc(NC(=O)[C@H]3C[C@@H]3C)c2C)cc1 | –
6 | 9 nM | 158 nM | COc1ccc(-c2nsc(NC(=O)[C@@H]3C[C@H]3C)c2C)cc1 [listing 1 of 2 here] | IC50 [3]: 0.9 nM; Tmax [4]: 1 h; Cmax [5]: 1050 ng/mL; AUC(0-t) at 24 h [6]: 3240 ng·h/mL; half-life [7]: 0.41 h; half-life [8]: 1.24 h; clearance [9]: 35.9 mL/min/kg; Vd [10]: 1.27 L/kg; bioavailability [11]: 55.5%; Kp [12]: 0.2; ED50 (Rattus norvegicus [13]): 3.7 mg/kg; ED50 (Rattus norvegicus [14]): 7 mg/kg; Activity (Rattus norvegicus [15]): Non-toxic
7 | 67 nM | > 12500 nM | Cc1c(-c2ccc(C(C)(F)F)cc2)nsc1NC(=O)[C@@H]1C[C@H]1C | –
8 | 65 nM | > 12500 nM | Cc1c(-c2ccccc2)nsc1NC(=O)[C@@H]1C[C@H]1C | –
9 | 92 nM | 19 nM | CCOc1ccc(-c2nsc(NC(=O)[C@@H]3C[C@H]3C)c2C)cc1 | –
10 | – | – | COc1ccc(-c2nsc(NC(=O)[C@@H]3C[C@H]3C)c2C)cc1 [listing 2 of 2 here] | Activity [16]: inactive; Activity [17]: inactive; Activity [18]: inactive; Activity [19]: inactive; Activity (Rattus norvegicus [14]): Dose-dependent effect; Activity (Rattus norvegicus [20]): Active
11 | 39 nM | 6650 nM | Cc1c(-c2ccc(Cl)c(Cl)c2)nsc1NC(=O)[C@@H]1C[C@H]1C | –
12 | 32 nM | – | COc1ccc(-c2nsc(NC(=O)[C@@H]3C[C@H]3C)c2C)cc1 (racemic) | –
13 | 9 nM | 1220 nM | Cc1c(-c2ccc(Cl)cc2)nsc1NC(=O)[C@@H]1C[C@H]1C | –
